# Assay results from article PMC5736852 (British Journal of Clinical Pharmacology, 2017).
# Like-named read-outs stand apart in the source and are kept apart here. Marks after values point to notes of the source that are not given here.
# Columns and labels:
# [1] = Global population pharmacokinetic analysis of alisertib in cancer patients; assay type: in vivo, human; conditions: for half-life: human, plasma, oral
# [2] = Exposure–safety logistic regression; assay type: in vivo, human
# In short: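 Cancer patients (Western and Japan/East Asia) took oral test compound for 7 days in 21-day cycles, fasting from 2 h before to 1 h after dosing. Plasma levels were measured by LC/MS/MS. Per-patient time-averaged AUC per day covered dosing start to onset of worst-grade toxicity, from actual doses and individual CL/F from a two-compartment population PK model. Incidence (n = 591/593/594) was regressed logistically on log-transformed AUC.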
# [3] = Western patients, cited from earlier work
# [4] = cited from earlier work
# [5] = 30 mg b.i.d., patients in East Asia
# [6] = 50 mg b.i.d., patients in East Asia
# [7] = 50 mg b.i.d., patients in the West
# [8] = East Asian patients, b.i.d. dosing
structure (smiles),measurement,setting,value
COc1cc(Nc2ncc3c(n2)-c2ccc(Cl)cc2C(c2c(F)cccc2OC)=NC3)ccc1C(=O)O [alisertib],GM (CV) dose-normalized alisertib AUC(0–τ),"[1]; Asian patients in Asia, n = 59",797 (45%) nM.h
same,GM (CV) dose-normalized alisertib AUC(0–τ),"[1]; Asian patients in the West, n = 8",475 (43%) nM.h
same,"geometric mean (%CV) dose-normalized alisertib AUC0–τ,ss","[1]; Region East, All (Japanese, Korean, Chinese), n = 59",797 (45) nM.h mg^–1
same,"geometric mean (%CV) dose-normalized alisertib AUC0–τ,ss","[1]; Region East, Chinese, n = 22",752 (48) nM.h mg^–1
same,"geometric mean (%CV) dose-normalized alisertib AUC0–τ,ss","[1]; Region East, Japanese, n = 23",799 (34) nM.h mg^–1
same,"geometric mean (%CV) dose-normalized alisertib AUC0–τ,ss","[1]; Region East, Korean, n = 13",885 (53) nM.h mg^–1
same,"geometric mean (%CV) dose-normalized alisertib AUC0–τ,ss","[1]; Region West, All non-Asian races, n = 604",482 (43) nM.h mg^–1
same,"geometric mean (%CV) dose-normalized alisertib AUC0–τ,ss","[1]; Region West, All, n = 612",482 (43) nM.h mg^–1
same,"geometric mean (%CV) dose-normalized alisertib AUC0–τ,ss","[1]; Region West, Asian, n = 8",475 (43) nM.h mg^–1
same,"geometric mean (%CV) dose-normalized alisertib AUC0–τ,ss","[1]; Region West, Black, n = 33",462 (57) nM.h mg^–1
same,"geometric mean (%CV) dose-normalized alisertib AUC0–τ,ss","[1]; Region West, White, n = 556",482 (43) nM.h mg^–1
same,"BSAV1, effect of BSA on V1/F, pop value",[1]; final model,0.899
same,"CL/F, V1/F, V2/F and Q/F lower in the East Asian region",[1]; final model,34.1%
same,"KTR, transit compartment rate constant, pop value",[1]; final model,4.17 1 h^–1
same,"V1/F, apparent central volume, pop value",[1]; final model,54.3 L
same,"V2/F, apparent peripheral volume, pop value",[1]; final model,28.7 L
same,net mean transit time for oral absorption,[1]; final model,0.96 h
same,"CL/F, apparent clearance, pop value",[1]; final model (analysis data set n = 422),4.11 l h^–1
same,higher bioavailability (F) in East Asian region compared with Western patients,"[1]; final model, covariate effect of region on F",52%
same,"RGNF, effect of region, pop value","[1]; final model, affected parameters multiplied by (1–0.341) for East Asian region",−0.341 ^a
same,half-life,"[1]; population alpha half-life, final model",1.71 h
same,half-life,"[1]; population beta half-life, final model",15.1 h
same,GM (CV) dose-normalized alisertib AUC(0–τ),"[1]; non-Asian patients in the West, n = 604",482 (43%) nM.h
same,estimated population mean time-averaged AUC,[2]; [5],14.23 μM*h day^–1
same,estimated probability of grade ≥2 diarrhoea,[2]; [5],12%
same,estimated probability of grade ≥2 stomatitis,[2]; [5],6.5%
same,estimated probability of grade ≥3 neutropenia,[2]; [5],37%
same,estimated population mean time-averaged AUC,[2]; [6],23.72 μM*h day^–1
same,estimated probability of grade ≥2 diarrhoea,[2]; [6],17%
same,estimated probability of grade ≥2 stomatitis,[2]; [6],13%
same,predicted probability of grade ≥3 neutropenia,[2]; [6],46%
same,estimated population mean time-averaged AUC,[2]; [7],15.63 μM*h day^–1
same,estimated probability of grade ≥2 diarrhoea,[2]; [7],13%
same,estimated probability of grade ≥2 stomatitis,[2]; [7],7%
same,predicted probability of grade ≥3 neutropenia,[2]; [7],39%
same,maximum tolerated dose (MTD),[3]; b.i.d. for 7 days in a 21-day cycle,50 mg
same,median Tmax,[3]; postdose,2 to 3 h
same,mean steady-state half-life following multiple dosing,[3],19 to 23 h
same,patients who discontinued alisertib owing to treatment-emergent AEs,"[4]; East Asian patients, 30 mg b.i.d., two of 30 patients",6.7%
same,half-life,[4]; [8],15 to 17 h
same,median Tmax,[4]; [8],2 to 3 h
same,maximum tolerated dose (MTD),"[4]; East Asian patients, b.i.d. for 7 days in 21-day cycles",30 mg
same,higher geometric mean steady-state systemic exposure in East Asian patients,[4]; East Asian vs Western patients,approximately 70%
same,mean CL/F in East Asian patients lower than in Western patients,[4]; East Asian vs Western patients,approximately 40%
